The entries come from a sample that favours hits as a whole.
KDM4C inh: KDM4C (human) demethylase inhibition | Q9H3R0 | GST-KDM4C 2-372, H3K9me3 peptide, LANCE TR-FRET | inhibition, % at 12.5 µM | 96,000 compounds, 0.15% hits | AID 720574;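 active means mean replicate inhibition above about 25%, with at least 55% of replicates also reaching it, limit read from the data, passing the limit was not always enough; inconclusive means only one of those two conditions met; inactive means neither condition met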
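Compound: one test concentration per compound; Material: GST-GASC-1 enzyme fragment 2-372; Amount: GASC-1 enzyme at 10 nM final in reaction; Also added: H3K9me3 peptide substrate, Fe(II), 2-oxoglutarate; Technique: LANCE TR-FRET; Times: 30 min demethylation and 1 h detection at room temperature.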
IDH1 mut inh: blocks human IDH1 R132H reductase activity | O75874 | diaphorase/resazurin fluorescence, 60 min | inhibition, % at 10 µM | 70,000 compounds, 0.18% hits | AID 624101; in the data active means inhibition above about 34%; inconclusive means no clear call, values can overlap the other calls; inactive means below about 11%;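 further: 0% = DMSO and 100% = no enzyme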
Target sequence (O75874 whole entry R132H): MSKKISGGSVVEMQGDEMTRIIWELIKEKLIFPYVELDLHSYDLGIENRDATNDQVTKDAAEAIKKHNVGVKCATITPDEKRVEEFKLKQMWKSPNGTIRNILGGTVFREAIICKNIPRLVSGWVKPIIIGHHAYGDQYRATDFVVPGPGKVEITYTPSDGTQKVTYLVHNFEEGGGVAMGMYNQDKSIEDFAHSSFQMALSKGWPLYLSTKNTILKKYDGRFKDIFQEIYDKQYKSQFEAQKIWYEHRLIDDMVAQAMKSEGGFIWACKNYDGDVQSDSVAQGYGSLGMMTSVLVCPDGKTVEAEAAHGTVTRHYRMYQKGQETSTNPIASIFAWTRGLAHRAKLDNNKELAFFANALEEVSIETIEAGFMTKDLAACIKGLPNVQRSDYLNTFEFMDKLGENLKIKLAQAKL
T cruzi growth-1: T. cruzi proliferation inhibition; T. cruzi beta-gal in NIH3T3, GalScreen luminescence, 90 h; inhibition, % at 8.34 µM; 77,000 compounds, 5.9% hits; AID 624255;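 active means mean inhibition above about 93%, with at least 55% of replicates each passing it, limit read from the data, passing the limit was not always enough; inconclusive means only one of those two conditions holds; inactive means neither condition holds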
T cruzi growth-2: Trypanosoma cruzi proliferation inhibition; T. cruzi beta-gal in NIH3T3, GalScreen luminescence, 90 h; inhibition, % at 8.35 µM; AID 651739; 5,600 compounds, 72% hits; shares compounds with T cruzi growth-1;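 active means mean replicate inhibition above about 95% and at least 55% of replicates individually reaching it, limit read from the data; inconclusive means only one of the two criteria is met; inactive means neither criterion is met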
T cruzi growth-3: inhibitors of T. cruzi proliferation; inhibition, % at 2.09 µM; T. cruzi beta-gal in NIH3T3, GalScreen luminescence, 90 h; AID 651740; shares compounds with T cruzi growth-1; 5,600 compounds, 21% hits;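 active means mean inhibition above about 95%, with at least 55% of replicates also reaching it, limit read from the data; inconclusive means meets just one of the two conditions; inactive means meets neither condition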;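 further: plate controls were neutral control median for no effect and positive control median for full effect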
3T3 cytotox: cytotoxicity in mouse NIH/3T3 fibroblasts; shares compounds with T cruzi growth-1; NIH/3T3 viability, CellTiter-Glo ATP luminescence, 90 h; cytotoxicity (signal decrease), % at 8.35 µM; 5,600 compounds, 14% hits; AID 651742;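 active means mean signal decrease across replicates above about 35% based on untreated-well scatter, with enough replicates individually passing, limit read from the data; inconclusive means no rule stated though some were filed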;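 further: 0% = median of neutral control wells and 100% = median of positive control wells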
3T3 cytotox 2: kills mouse NIH/3T3 fibroblasts | AID 651744 | 5,600 compounds, 56% hits | shares compounds with T cruzi growth-1 | NIH/3T3 viability, CellTiter-Glo ATP luminescence, 90 h | inhibition, % at 24.9 µM;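 active means mean loss of cell viability signal at or above a set limit, and enough replicates individually reaching it; inconclusive means meets only the mean limit or only the replicate share; inactive means meets neither condition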;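 further: 0% = median of neutral control wells and 100% = median of positive control wells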
* hit, by the source's call; ? = inconclusive; / = no result shown; ! = not active in a repeat.

SMILES	KDM4C inh	IDH1 mut inh	T cruzi growth-1	T cruzi growth-2	T cruzi growth-3	3T3 cytotox	3T3 cytotox 2
C[C@@H]1CCCCO[C@H](CN(C)Cc2ccc(C(F)(F)F)cc2)[C@H](C)CN([C@H](C)CO)C(=O)c2cc(NC(=O)Nc3ccc4c(c3)OCO4)ccc2O1	0	-1	90	/	/	/	/
CN1[C@@H]2c3ccc(-c4ccccc4)c(=O)n3C[C@@H]2[C@@H](CO)[C@@H]1C(=O)Nc1ccccc1	4	/	101*	92	16	4	18
COc1ccc(CNC(=O)C[C@@H]2CC[C@H]3[C@H](COc4ccc(NC(=O)C5CC5)cc4C(=O)N3C)O2)cc1	7	/	6	/	/	/	/
C[C@H](CO)N1C[C@H](C)[C@H](CN(C)Cc2ccc(C(F)(F)F)cc2)OCCCC[C@H](C)Oc2ccc(NC(=O)Nc3ccc4c(c3)OCO4)cc2C1=O	18	3	79	/	/	/	/
N#C[C@@H]1[C@@H](c2ccccc2)[C@H](CO)N1S(=O)(=O)c1ccc(F)cc1	0	/	50	/	/	/	/
C[C@H](CO)N1C[C@H](C)[C@H](CN(C)Cc2ccc(Oc3ccccc3)cc2)Oc2ccc(NS(=O)(=O)c3ccc(F)cc3)cc2CC1=O	-1	/	59	/	/	/	/
COc1ccc(NC(=O)Nc2ccc3c(c2)OC[C@H](C)NC[C@@H](C)[C@H](OC)CN(C)C3=O)cc1	0	0	4	/	/	/	/
COc1cccc(S(=O)(=O)N2CCCCN3[C@H](C2)[C@@H](c2ccc(C#CC4CC4)cc2)[C@@H]3CO)c1	-1	/	121*	93	93	4	?
CC(C)NC(=O)N1[C@H](CO)[C@@H]2c3ccccc3N(C(=O)c3ccccn3)C[C@@H]21	2	/	53	/	/	/	/
O=C(NCC[C@H]1CC[C@H](NC(=O)C2CCC2)[C@@H](CO)O1)c1cnccn1	0	-1	52	/	/	/	/
Cc1ccc(S(=O)(=O)Nc2ccc3c(c2)C(=O)N([C@@H](C)CO)C[C@H](C)[C@@H](CN(C)S(=O)(=O)c2ccc(C)cc2)OCCCC[C@@H](C)O3)cc1	0	-5	102*	105*	73	7	5
O=C(NCC[C@@H]1CC[C@@H](NS(=O)(=O)c2ccc(F)cc2)[C@@H](CO)O1)c1ccc2c(c1)OCO2	-3	0	-1	/	/	/	/
Cc1ccc(S(=O)(=O)N(C)C[C@H]2OCCCC[C@H](C)Oc3ccc(NC(=O)Nc4ccc(F)cc4)cc3C(=O)N([C@@H](C)CO)C[C@H]2C)cc1	-1	/	59	/	/	/	/
COc1ccccc1NC(=O)N1CC(=O)N2[C@H](CO)[C@@H](c3ccc(C#CC(C)C)cc3)[C@@H]2C1	1	/	/	/	/	/	/
C[C@@H]1CN([C@@H](C)CO)S(=O)(=O)c2ccc(/C=C/c3ccccc3)cc2O[C@H]1CN(C)Cc1cncnc1	-2	0	121*	112*	97*	54*	61*
Cc1ccc(S(=O)(=O)Nc2ccc3c(c2)C(=O)N([C@H](C)CO)C[C@H](C)[C@@H](CN(C)S(=O)(=O)c2ccc(F)cc2)OCCCC[C@@H](C)O3)cc1	-1	0	/	/	/	/	/
C[C@@H]1CN([C@H](C)CO)S(=O)(=O)c2ccc(C3=CCCC3)cc2O[C@H]1CN(C)C(=O)Cc1ccncc1	0	25	73	/	/	/	/
N#C[C@@H]1[C@H](c2ccccc2C2=CCCC2)[C@H](CO)N1C(=O)C1CC1	4	/	/	/	/	/	/
CC(C)CC#Cc1ccc([C@H]2[C@H]3CN(C(=O)NC4CCCC4)CCCCN3[C@H]2CO)cc1	-1	/	?	110*	51	9	104*
N#Cc1ccc(-c2ccc([C@H]3[C@@H](CO)N4CCCCN(C(=O)Nc5ccc(F)cc5)C[C@@H]34)cc2)cc1	-1	/	100*	112*	63	-8	15
N#C[C@@H]1[C@H](c2ccc(C3=CCCCC3)cc2)[C@H](CO)N1S(=O)(=O)c1cccc(F)c1	-4	/	103*	102*	43	14	79*
CCCN(C)C[C@@H]1OCCCC[C@H](C)Oc2ccc(NS(C)(=O)=O)cc2C(=O)N([C@@H](C)CO)C[C@H]1C	1	/	?	55	40	3	-9
COc1ccccc1-c1ccc2c(c1)O[C@@H](CN(C)C(C)=O)[C@@H](C)CN([C@H](C)CO)S2(=O)=O	1	0	20	/	/	/	/
Cc1cccc(-c2ccc([C@@H]3[C@H]4CN(S(=O)(=O)c5cccs5)CCCCN4[C@H]3CO)cc2)c1	0	/	98*	107*	75	25	60*
C[C@H](CO)N1C[C@H](C)[C@H](CN(C)Cc2ccc(Cl)c(Cl)c2)Oc2ccc(NC(=O)Nc3ccc(F)cc3)cc2CC1=O	0	/	50	/	/	/	/
SMILES	KDM4C inh	IDH1 mut inh	T cruzi growth-1	T cruzi growth-2	T cruzi growth-3	3T3 cytotox	3T3 cytotox 2
CCC(=O)N1CC2(C1)[C@@H](c1ccc(-c3ccc(F)cc3)cc1)[C@@H](CO)N2C(C)=O	0	/	/	/	/	/	/
CCS(=O)(=O)N1CCCCN2[C@H](C1)[C@H](c1ccc(-c3ccccc3)cc1)[C@@H]2CO	0	/	20	/	/	/	/
COc1cccc(S(=O)(=O)N(C)C[C@H]2OCc3cn(nn3)CCCC(=O)N([C@@H](C)CO)C[C@@H]2C)c1	0	/	116*!	18	10	-8	-7
CC(C)CC#Cc1ccc2c(c1)O[C@H](CN(C)C(=O)c1ccccc1F)[C@@H](C)CN([C@@H](C)CO)S2(=O)=O	-2	0	103*	103*	?	13	105*
C[C@H](CO)N1C[C@H](C)[C@@H](CN(C)Cc2cccnc2)Oc2cc(C3=CCCCC3)ccc2S1(=O)=O	-2	/	/	/	/	/	/
C[C@H]1CN([C@@H](C)CO)S(=O)(=O)c2ccc(C#Cc3ccccc3)cc2O[C@@H]1CN(C)C(=O)Cc1ccccn1	-4	0	105*	105*	35	21	51*
CCCC#Cc1ccc2c(c1)O[C@H](CN(C)Cc1cccnc1)[C@H](C)CN([C@@H](C)CO)S2(=O)=O	6	13	109*	99*	52	54*	?
CN(C)CCCNC(=O)C[C@H]1CC[C@H]2[C@@H](COC[C@H](O)CN2CC2CCCC2)O1	-2	/	63	/	/	/	/
CO[C@@H]1CN(C)C(=O)c2ccc(NC(=O)Nc3ccc(Cl)cc3)cc2OC[C@H](C)NC[C@H]1C	0	0	-36	/	/	/	/
Cc1cccc(S(=O)(=O)N2CCCCN3[C@@H](CO)[C@@H](c4ccc(C#CC5CC5)cc4)[C@@H]3C2)c1	-1	/	65	/	/	/	/
COc1ccc(-c2noc(CSc3nnc(C)n3-c3ccccc3)n2)cc1	/	0	/	/	/	/	/
CN1c2ccc(-c3cccc(C#N)c3)cc2[C@H]2[C@H](CCN2C(=O)CN2CCOCC2)[C@H]1CO	-1	/	?	108*	9	2	16
COc1ccc(CNC(=O)C[C@@H]2C=C[C@@H](NC(=O)c3ccc4c(c3)OCO4)[C@H](CO)O2)cc1	/	0	-100	/	/	/	/
O=C(CN1CCOCC1)N1CCCCN2[C@@H](CO)[C@H](c3ccc(-c4ccccc4F)cc3)[C@@H]2C1	0	/	?	79	73	-9	-27
C[C@@H]1CN([C@H](C)CO)S(=O)(=O)c2ccc(-c3ccccc3F)cc2O[C@@H]1CN(C)C	-1	-4	49	/	/	/	/
C[C@H]1CCCCO[C@H](CN(C)S(=O)(=O)c2ccc(Cl)cc2)[C@@H](C)CN([C@@H](C)CO)C(=O)c2cc(NC(=O)Nc3ccccc3)ccc2O1	-2	/	88	/	/	/	/

Assay outcomes as filed in PubChem BioAssay.
